# In ChEMBL document CHEMBL2163322, “Identification of small molecule inhibitors of the HIV-1 nucleocapsid-stem-loop 3 RNA complex” (J Med Chem, 2012):
# Active and inactive are the calls of the source. No cut-off for these calls is given here.
# How the values were obtained:
# Nucleic Acid [1] = assay: Binding affinity to HIV 1 fluorescein-labeled SL3 RNA by fluorescence spectrometry; type: nucleic-acid assay, Human immunodeficiency virus 1; conditions: for Kd: read-out: Kd(app); for Activity: Human immunodeficiency virus 1
# How it was run: (§1)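 Fluorescence titration of 5′-fluorescein-labeled RNA (25 nM) in 10 mM Tris-HCl pH 7.4, 25 mM NaCl at 25 °C. Ligand is added stepwise until the signal plateaus, with 3–5 min equilibration per addition. Excitation is 490 nm; emission at 517 nm is used. Fraction bound is fit to a 1:1 model, or a 2:1 cooperative model for one ligand, to give apparent KD. Fluorescein-only and DMSO controls are run. SD is from at least three measurements.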
# Nucleic Acid [2] = assay: Binding affinity to single stranded RNA by fluorescence spectrometry; type: nucleic-acid assay; conditions: for Kd: read-out: Kd(app); how it was run: as §1
# Nucleic Acid [3] = assay: Binding affinity to double stranded RNA by fluorescence spectrometry; type: nucleic-acid assay; conditions: for Kd: read-out: Kd(app); how it was run: as §1
# Nucleic Acid [4] = assay: Binding affinity to HIV 1 SL3 RNA by ITC analysis; type: nucleic-acid assay, Human immunodeficiency virus 1; conditions: read-out: Kd(app)
# How it was run: (§2)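 Isothermal titration calorimetry at 25 °C. Ligand at 1 mM is injected in 10 μL aliquots into 20 μM RNA. Both are in 10 mM sodium phosphate pH 7.4 with 10% DMSO. Injections last 24 s and are spaced 240 s apart. Heats are corrected with ligand-into-buffer controls. KD values come from a sequential two-site binding fit to heat versus ligand:RNA molar ratio. SD is from two measurements.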
# Nucleic Acid [5] = assay: Binding affinity to HIV 1 SL3 RNA assessed as second binding dissociation constant by ITC analysis; type: nucleic-acid assay, Human immunodeficiency virus 1; conditions: read-out: Kd(app)
# How it was run: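 ITC at 25 °C: ligand (1 mM) in 10 mM sodium phosphate pH 7.4 with 10% DMSO injected in 10 μL aliquots into 20 μM SL3 RNA in the same buffer. Injections lasted 24 s at 240 s spacing. Heats of ligand-into-buffer titrations were subtracted. Heat versus ligand:RNA molar ratio was fit to a sequential two-site model, with the second KD taken from the second site. Two measurements.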
# Nucleic Acid [6] = assay: Destabilization of HIV1 [32P]-labeled SL3 RNA-NCp complex assessed as displacement of NCp from SL3 RNA after 1 hr by electrophoretic gel mobility shift assay; type: nucleic-acid assay, Human immunodeficiency virus 1; conditions: for Ki: read-out: Ki(app)
# How it was run: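 Gel shift assay. Ligand is then added at rising concentrations for another 1 h. Samples are run on a 6% native gel at 4 °C. IC50 comes from a Hill fit of bound-RNA counts. Ki = IC50/(1+[PT]/KD). SD is from at least three experiments.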
# Nucleic Acid [7] = assay: Inhibition of HIV1 [32P]-labeled SL3 RNA interaction with NCp at 1mM after 1 hr by electrophoretic gel mobility shift assay; type: nucleic-acid assay; conditions: Human immunodeficiency virus 1
# How it was run: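 Screen for single-point inhibition. Ligand is added at a final 1 mM to a preformed NCp7–SL3 RNA complex and incubated 1 h. Bound and free RNA are then resolved by gel mobility shift assay.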
# Nucleic Acid [8] = assay: Binding affinity to single stranded RNA assessed as second binding dissociation constant by ITC analysis; type: nucleic-acid assay; conditions: read-out: Kd(app); how it was run: as §2
# Nucleic Acid [9] = assay: Binding affinity to double stranded RNA by ITC analysis; type: nucleic-acid assay; conditions: read-out: Kd(app); how it was run: as §2
# Nucleic Acid [10] = assay: Binding affinity to single stranded RNA by ITC analysis; type: nucleic-acid assay; conditions: read-out: Kd(app); how it was run: as §2
# Nucleic Acid [11] = assay: Selectivity ratio of Kd for single stranded RNA to Kd for HIV 1 SL3 RNA; type: nucleic-acid assay
# Nucleic Acid [12] = assay: Selectivity ratio of Kd for double stranded RNA to Kd for HIV 1 SL3 RNA; type: nucleic-acid assay
# Nucleic Acid [13] = assay: Binding affinity to double stranded RNA assessed as second binding dissociation constant by ITC analysis; type: nucleic-acid assay; conditions: read-out: Kd(app); how it was run: as §2
smiles,measurement,setting,value
COc1ccc(NCc2ccc([N+](=O)[O-])s2)cc1OC,Kd,Nucleic Acid [1],11.1 µM
same,Kd,Nucleic Acid [2],14 µM
same,Kd,Nucleic Acid [3],8.4 µM
O=C(Cc1ccccc1)Nc1ccc(N2CCCC2)cc1,Activity,Nucleic Acid [1],inactive
Nc1ccccc1NCCOc1ccccc1,Kd,Nucleic Acid [1],51 µM
same,Activity,Nucleic Acid [2],Active
same,Activity,Nucleic Acid [3],Active
O=C1NC(=S)NC(=O)C1=Cc1cn(-c2ccccc2)nc1-c1cc2c(ccc3ccccc32)oc1=O,Kd,Nucleic Acid [4],68 µM
same,Kd,Nucleic Acid [5],488 µM
same,IC50,Nucleic Acid [6],123 µM
same,Ki,Nucleic Acid [6],40 µM
Cc1cccn2c(=O)c3cc(C(=O)NC(C)c4ccccc4)c(=N)n(CCOCCO)c3nc12 (centres undefined),Kd,Nucleic Acid [1],4.5 µM
same,Kd,Nucleic Acid [2],4.1 µM
same,Kd,Nucleic Acid [3],5.1 µM
O=C(C[n+]1cccc(C(=O)N/N=C/c2ccc(Br)cc2)c1)c1ccccc1,Activity,Nucleic Acid [1],inactive
CNC(=O)c1cc2c(=O)n3cccc(C)c3nc2n(CCCO)c1=N,Kd,Nucleic Acid [1],3.5 µM
same,Kd,Nucleic Acid [2],9.5 µM
same,Kd,Nucleic Acid [3],8.2 µM
O=C1Oc2ccccc2C(=O)/C1=C/N1C(=O)N/C(=C\c2ccccc2O)C1=O,inhibition,Nucleic Acid [7],Active
same,IC50,Nucleic Acid [6],340 µM
same,Ki,Nucleic Acid [6],110 µM
COc1ccc(N/C(S)=N/CCCn2ccnc2)cc1,Activity,Nucleic Acid [1],inactive
N=C1NC(=O)/C(=C\c2ccc3ccccc3c2)S1,Kd,Nucleic Acid [1],11 µM
same,Kd,Nucleic Acid [2],8.9 µM
same,Kd,Nucleic Acid [3],11.2 µM
CC1CCN(c2ccc(N)cc2)CC1,Kd,Nucleic Acid [1],44 µM
same,Activity,Nucleic Acid [2],Active
same,Activity,Nucleic Acid [3],Active
CN1CCN(CCCN2c3ccccc3Sc3ccc(C(F)(F)F)cc32)CC1 [TRIFLUOPERAZINE],Kd,Nucleic Acid [1],1.7 µM
same,Kd,Nucleic Acid [2],2 µM
same,Kd,Nucleic Acid [3],2.19 µM
Nc1c(S(=O)(=O)O)cc(Nc2ccc(S(N)(=O)=O)cc2)c2c1C(=O)c1ccccc1C2=O,Kd,Nucleic Acid [4],11 µM
same,Kd,Nucleic Acid [5],11000 µM
same,IC50,Nucleic Acid [6],70 µM
same,Ki,Nucleic Acid [6],20 µM
Cc1cccn2c(=O)c3cc(C(=O)NCCN4CCOCC4)c(=N)n(Cc4cccnc4)c3nc12,Kd,Nucleic Acid [1],5 µM
same,Kd,Nucleic Acid [2],11.8 µM
same,Kd,Nucleic Acid [3],8.3 µM
O=C(NN=Cc1ccc(Br)cc1)c1cc[n+](Cc2ccccc2)cc1,Kd,Nucleic Acid [1],33 µM
same,Activity,Nucleic Acid [2],Active
same,Activity,Nucleic Acid [3],Active
Cc1cccn2c(=O)c3cc(C(=O)N4CCN(C)CC4)c(=N)n(CC4CCCO4)c3nc12 (centres undefined),Kd,Nucleic Acid [8],12000 µM
same,Kd,Nucleic Acid [1],10 µM
same,Kd,Nucleic Acid [9],189 µM
same,Kd,Nucleic Acid [10],280 µM
same,Kd,Nucleic Acid [4],14.5 µM
same,Selectivity ratio,Nucleic Acid [11],19
same,Selectivity ratio,Nucleic Acid [12],13
same,Kd,Nucleic Acid [13],2400 µM
O=[N+]([O-])c1ccc(SCCO)c2ncccc12,Kd,Nucleic Acid [1],90 µM
same,Selectivity ratio,Nucleic Acid [11],> 7
same,Kd,Nucleic Acid [2],> 604 µM
same,Kd,Nucleic Acid [3],> 1110 µM
same,Selectivity ratio,Nucleic Acid [12],> 12
Nc1c(S(=O)(=O)O)cc(Nc2cccc(S(N)(=O)=O)c2)c2c1C(=O)c1ccccc1C2=O,inhibition,Nucleic Acid [7],Active
O=C1c2ccccc2C(=O)c2c(NCCO)ccc(NCCO)c21,Kd,Nucleic Acid [1],1.1 µM
same,Kd,Nucleic Acid [2],2.2 µM
same,Kd,Nucleic Acid [3],3.2 µM
same,IC50,Nucleic Acid [6],700 µM
same,Ki,Nucleic Acid [6],200 µM
O=C(NC(=S)Nc1ccc(N2CCCC2)cc1)c1ccccc1[N+](=O)[O-],Activity,Nucleic Acid [1],inactive
O=C1NC(=S)N/C1=C/c1ccc2ccccc2c1,Kd,Nucleic Acid [1],13.2 µM
same,Kd,Nucleic Acid [2],7.5 µM
same,Kd,Nucleic Acid [3],12 µM
